Data: PMC8923172 (Antimicrobial Agents and Chemotherapy, 2022)
Marks after values point to notes of the source that are not given here. Residues, ends and D or L forms follow the SMILES beside them.

Assay: Serum biochemistry of cynomolgus monkeys at the end of treatment
Format: in vivo
Details: median (IQR)
In short: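 GLP 10-day study in male and female cynomolgus monkeys (n = 3-5/sex/group) dosed once daily with 0 (placebo), 5, 10 or 15 mg/kg test compound by i.v. infusion over 60 ± 5 min. Hematology, serum chemistry and coagulation were taken at end of treatment and reported as median (IQR). Dose groups were compared by Kruskal-Wallis with Dunn's multiple comparison test.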

## CC[C@H](C)[C@@H]1NC(=O)[C@@H]2CSSC[C@H](NC(=O)[C@H](CCCNC(=N)N)NC(=O)[C@@H]3CSSC[C@H](NC1=O)C(=O)N[C@@H]([C@@H](C)O)C(=O)N[C@@H](CCCNC(=N)N)C(=O)NCC(=O)N[C@@H](Cc1ccccc1)C(=O)N3)C(=O)N[C@@H](CC(C)C)C(=O)N[C@H]1CSSC[C@H](NC(=O)[C@H](C(C)C)NC(=O)CNC(=O)[C@H](CCCNC(=N)N)NC(=O)[C@H](CCCNC(=N)N)NC1=O)C(=O)N[C@@H](CCCNC(=N)N)C(=O)N2 [RTD-1, Rhesus theta (θ) defensin-1] (HELM PEPTIDE1{G.F.C.R.C.L.C.R.R.G.V.C.R.C.I.C.T.R}$PEPTIDE1,PEPTIDE1,3:R3-16:R3|PEPTIDE1,PEPTIDE1,5:R3-14:R3|PEPTIDE1,PEPTIDE1,7:R3-12:R3|PEPTIDE1,PEPTIDE1,1:R1-18:R2$$$V2.0)
female, 15 mg/kg/day
  Creatinine: 0.7 (0.1) mg/dL
  GGT: 99.0 (37.0) U/L
  Globulin: 2.8 (0.1) g/dL
  Glucose: 78.0 (18.0)^c mg/dL
  Phos: 5.3 (0.3)^c mg/dL
  Potassium: 6.0 (1.0) mmol/L
  Sodium: 146.0 (4.0) mmol/L
  T-Bil: 0.2 (0.2) mg/dL
  TP: 7.1 (0.8) g/dL
  Triglycerides: 56.0 (11.0) mg/dL
  Urea N: 18.0 (1.0) mg/dL
male, 5 mg/kg/day
  A/G: 1.8 (0.1)
  ALP: 802.0 (253.0) U/L
  ALT: 172.0 (125.0) U/L
  AST: 122.0 (190.0) U/L
  Albumin: 4.8 (0.2) g/dL
  CK: 888.0 (13,478.0) U/L
  Calcium: 9.8 (0.5) mg/dL
  Chloride: 110.0 (2.0) mmol/L
  Cholesterol: 110.0 (15.5) mg/dL
  Creatinine: 0.8 (0.2) mg/dL
  GGT: 137.0 (31.5) U/L
  Globulin: 2.7 (0.1) g/dL
  Glucose: 111.0 (26.5) mg/dL
  Phos: 5.5 (1.7) mg/dL
  Potassium: 6.0 (1.4) mmol/L
  Sodium: 147.0 (4.0) mmol/L
  T-Bil: 0.3 (0.1) mg/dL
  TP: 7.5 (0.2) g/dL
  Triglycerides: 46.0 (18.5) mg/dL
  Urea N: 15.0 (3.5) mg/dL
male, 10 mg/kg/day
  A/G: 1.7 (0.2)
  ALP: 753.0 (3.5) U/L
  ALT: 105.0 (26.5) U/L
  AST: 105.0 (43.5) U/L
  Albumin: 4.7 (0.2) g/dL
  CK: 515.0 (2,756.5) U/L
  Calcium: 10.5 (0.4) mg/dL
  Chloride: 110.0 (1.5) mmol/L
  Cholesterol: 99.0 (16.5) mg/dL
  Creatinine: 0.6 (0.1) mg/dL
  GGT: 119.0 (32.5) U/L
  Globulin: 2.9 (0.4) g/dL
  Glucose: 71.0 (23.0) mg/dL
  Phos: 5.4 (0.8) mg/dL
  Potassium: 5.9 (0.9) mmol/L
  Sodium: 150.0 (3.0) mmol/L
  T-Bil: 0.3 (0.0) mg/dL
  TP: 7.5 (0.5) g/dL
  Triglycerides: 32.0 (6.0) mg/dL
  Urea N: 20.0 (3.5) mg/dL
male, 15 mg/kg/day
  A/G: 1.6 (0.2)
  ALP: 957.0 (638.0) U/L
  ALT: 88.0 (17.0) U/L
  AST: 103.0 (40.0) U/L
  Albumin: 4.4 (0.2) g/dL
  CK: 518.0 (1,392.0) U/L
  Calcium: 10.1 (0.3) mg/dL
  Chloride: 112.0 (1.0) mmol/L
  Cholesterol: 105.0 (50.0) mg/dL
  Creatinine: 0.6 (0.1) mg/dL
  GGT: 101.0 (6.0) U/L
  Globulin: 2.9 (0.5) g/dL
  Glucose: 67.0 (5.0) mg/dL
  Phos: 5.2 (0.6) mg/dL
  Potassium: 5.8 (0.6) mmol/L
  Sodium: 149.0 (2.0) mmol/L
  T-Bil: 0.2 (0.2) mg/dL
  TP: 7.5 (0.8) g/dL
  Triglycerides: 78.0 (52.0) mg/dL
  Urea N: 15.0 (2.0) mg/dL
